Assay [1] deals with T1, Nociceptin receptor (Homo sapiens, UniProt P41146). Kind of assay: Displacement of [3H]N/OFQ from human recombinant NOP receptor expressed in CHO cells. It counts as cell-based. An outline of the steps:
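Membranes from CHO cells expressing human NOP, prepared in 50 mM Tris-HCl, 5 mM Mg2+ pH 7.4. Incubation: 5 µg protein, ~200 pM [3H]N/OFQ, 10 µM peptidase inhibitors (amastatin, bestatin, captopril, phosphoramidon), 0.5% BSA, increasing competitor concentrations, 1 h at room temperature. Nonspecific binding defined with 1 µM unlabeled N/OFQ. Filtration onto 0.5% PEI-soaked GF/B filters; pKi reported.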

In assay [2] the test system is Mus musculus. The assay can be described thus: Effect on N/OFQ-induced pronociciceptive activity in Swiss albino mouse at 10 mg/kg, ip administered 30 mins before 1 nmol, icv N/OFQ challenge by tail withdrawal latency test. It is filed as functional, organism-based. Also on record: dose 10 mg/kg. The procedure, abridged:
(§1)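 Male Swiss albino mice (25–30 g), distal half of the tail dipped in 48 °C water, 20 s cutoff, observer blind to treatment. Test agent 10 mg/kg ip in 2% DMSO/10% encapsin, 30 min before 1 nmol N/OFQ or saline given icv (2 µl) or i.t. (5 µl). Latency read before and 5, 15, 30 and 60 min after injection. Four mice per group, repeated four times (n=16).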

For assay [3], the system named is Mus musculus. The assay can be described thus: Effect on N/OFQ-induced antinociceptive activity in Swiss albino mouse at 10 mg/kg, ip administered 30 mins before 1 nmol, it N/OFQ challenge by tail withdrawal latency test. It counts as functional, organism-based. Also on record: dose 10 mg/kg. An outline of the steps: as §1
Assay [4] has as its target T2, Kappa-type opioid receptor (Homo sapiens, UniProt P41145). Kind of assay: Displacement of [3H]DPN from human recombinant kappa-type opioid receptor expressed in CHO cell membranes. It counts as cell-based. In general terms: Displacement assays read how much labelled ligand stays bound in the presence of the test substance.
The target of assay [5] is T3, Delta-type opioid receptor (Homo sapiens, UniProt P41143). The assay can be described thus: Displacement of [3H]DPN from human recombinant delta-type opioid receptor expressed in CHO cell membranes. An outline of the steps:
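CHO membranes expressing human DOP (25 µg protein) incubated 1 h at room temperature in 50 mM Tris-HCl pH 7.4, 0.5% BSA, ~0.7 nM [3H]diprenorphine with increasing test concentrations. Filtration through PEI-soaked GF/B filters, scintillation counting. Four separate experiments.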

The target of assay [6] is T1, Nociceptin receptor. The assay can be described thus: Antagonist activity at human recombinant NOP expressed in CHO cells by [35S]GTPgammaS binding assay. The settings on record: read-out: pA2 (converted). It is filed as functional, cell-based. An outline of the steps: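 Membranes from CHO cells stably expressing human NOP, prepared in 50 mM Tris-HCl, 0.2 mM EGTA pH 7.4; 20 µg protein with MgCl2 1 mM, NaCl 100 mM, bacitracin 0.15 mM, peptidase inhibitors, GDP 100 µM, ~150 pM [35S]GTPγS. Antagonist preincubated 15 min at 30 °C, then N/OFQ concentration-response 1 h at 30 °C; filtration without PEI. pA2 from Schild analysis.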
In general terms: GTPγS resists hydrolysis and so accumulates on activated G proteins.

For assay [7], the target named is T4, Mu-type opioid receptor (Homo sapiens, UniProt P35372). The settings on record: CHO.
Assay [8] has as its target T3, Delta-type opioid receptor. The settings on record: CHO.
Assay [9] addresses T4, Mu-type opioid receptor. The assay can be described thus: Displacement of [3H]DPN from human recombinant mu-type opioid receptor expressed in CHO cell membranes. It counts as cell-based.
The target in assay [10] is T1, Nociceptin receptor. The assay can be described thus: Antagonist activity at human recombinant NOP expressed in expressed on CHO cells co-expressing Galphaqi5 chimeric protein assessed as inhibition of NOPN/OFQ-stimulated calcium mobilization. It counts as functional, cell-based. The procedure, abridged:
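CHO cells stably co-expressing hNOP and Gαqi5, 40,000 cells/well, loaded 24 h later with Fluo-4 AM 3 µM, probenecid 2.5 mM, pluronic 0.01% for 30 min at 37 °C. Assay buffer HBSS/20 mM HEPES with probenecid and Brilliant Black. Fluorescence read at room temperature. Antagonist inhibition of 10 nM N/OFQ response. pKb derived from IC50 via the Kb equation. Four experiments in duplicate.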

The target in assay [11] is T2, Kappa-type opioid receptor. The settings on record: CHO.
Assay [12] has as its target Nociceptin receptor (Mus musculus, UniProt P35377). Kind of assay: Antagonist activity at nociceptin receptor in Swiss mouse vas deferens assessed as inhibition of electrically evoked twitches. It counts as functional, tissue-based. The settings on record: read-out: pA2 (converted). The procedure, abridged:
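Vas deferens from male Swiss mice (30–35 g), field-stimulated with supramaximal 1 ms pulses at 0.05 Hz. Twitches recorded isotonically after 60 min equilibration. Cumulative N/OFQ curves run in 0.5 log steps, without or with antagonist pre-incubated 15 min. pA2 from Schild analysis. At least four experiments.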

Assay [13] has as its target Nociceptin receptor (Rattus norvegicus) (UniProt P35370). The conditions noted are these: Sprague-Dawley, Vas deferens.
The target in assay [14] is Nociceptin receptor (Cavia porcellus) (UniProt P47748). The settings on record: Albino, Ileum.
In assay [15] the test system is Mus musculus. Kind of assay: Effect on N/OFQ-induced antinociceptive activity in Swiss albino mouse at 1 mg/kg, ip administered 30 mins before 1 nmol, it N/OFQ challenge by tail withdrawal latency test. It is filed as functional, organism-based. On the set-up: dose 1 mg/kg.
In assay [16] the test system is Mus musculus. Kind of assay: Effect on N/OFQ-induced pronociciceptive activity in Swiss albino mouse at 1 mg/kg, ip administered 30 mins before 1 nmol, icv N/OFQ challenge by tail withdrawal latency test. It is filed as functional, organism-based. On the set-up: dose 1 mg/kg.

Structures are written as SMILES. The source made the active and inactive calls. Where only a bound is given, the exact number is not on record here.

These results are taken from ChEMBL document CHEMBL1781947, “Structure-activity studies on the nociceptin/orphanin FQ receptor antagonist 1-benzyl-N-{3-[spiroisobenzofuran-1(3H),4'-piperidin-1-yl]propyl} pyrrolidine-2-carboxamide” (Bioorg Med Chem, 2009).

What is called Ki is the dissociation constant of the complex between target and ligand, obtained from inhibition or displacement. A word on the pKb: it is the Kb on a negative log10 scale, so that one unit is a factor of ten.

T1 sequence (P41146 whole entry): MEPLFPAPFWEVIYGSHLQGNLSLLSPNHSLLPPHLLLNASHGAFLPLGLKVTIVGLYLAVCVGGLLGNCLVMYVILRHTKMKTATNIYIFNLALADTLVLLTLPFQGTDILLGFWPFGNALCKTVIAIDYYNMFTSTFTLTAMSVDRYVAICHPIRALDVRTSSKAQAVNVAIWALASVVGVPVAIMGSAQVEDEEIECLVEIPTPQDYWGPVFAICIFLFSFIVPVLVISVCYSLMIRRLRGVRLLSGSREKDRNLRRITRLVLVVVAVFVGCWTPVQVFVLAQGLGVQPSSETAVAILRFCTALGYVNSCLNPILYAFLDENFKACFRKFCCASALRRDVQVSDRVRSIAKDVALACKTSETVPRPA
T2 sequence (P41145 whole entry): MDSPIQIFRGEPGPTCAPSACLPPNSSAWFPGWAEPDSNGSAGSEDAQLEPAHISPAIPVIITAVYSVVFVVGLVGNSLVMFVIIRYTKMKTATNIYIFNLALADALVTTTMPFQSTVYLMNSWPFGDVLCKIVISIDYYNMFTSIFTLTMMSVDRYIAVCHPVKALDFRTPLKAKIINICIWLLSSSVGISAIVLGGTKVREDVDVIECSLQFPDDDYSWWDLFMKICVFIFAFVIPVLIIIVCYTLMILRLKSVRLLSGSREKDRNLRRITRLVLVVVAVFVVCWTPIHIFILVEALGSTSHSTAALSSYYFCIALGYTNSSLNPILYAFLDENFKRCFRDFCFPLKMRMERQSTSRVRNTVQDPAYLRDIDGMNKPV
T4 sequence (P35372 whole entry): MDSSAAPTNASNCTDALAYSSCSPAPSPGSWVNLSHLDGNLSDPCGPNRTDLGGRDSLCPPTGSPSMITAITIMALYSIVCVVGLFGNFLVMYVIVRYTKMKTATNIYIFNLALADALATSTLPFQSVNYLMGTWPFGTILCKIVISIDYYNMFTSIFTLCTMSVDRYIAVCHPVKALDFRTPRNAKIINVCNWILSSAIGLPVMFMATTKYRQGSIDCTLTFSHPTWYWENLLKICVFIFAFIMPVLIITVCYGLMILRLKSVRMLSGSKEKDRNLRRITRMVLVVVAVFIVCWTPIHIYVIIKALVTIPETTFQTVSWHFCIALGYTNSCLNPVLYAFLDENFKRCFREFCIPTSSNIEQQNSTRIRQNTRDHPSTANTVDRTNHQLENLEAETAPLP
T3 sequence (P41143 whole entry): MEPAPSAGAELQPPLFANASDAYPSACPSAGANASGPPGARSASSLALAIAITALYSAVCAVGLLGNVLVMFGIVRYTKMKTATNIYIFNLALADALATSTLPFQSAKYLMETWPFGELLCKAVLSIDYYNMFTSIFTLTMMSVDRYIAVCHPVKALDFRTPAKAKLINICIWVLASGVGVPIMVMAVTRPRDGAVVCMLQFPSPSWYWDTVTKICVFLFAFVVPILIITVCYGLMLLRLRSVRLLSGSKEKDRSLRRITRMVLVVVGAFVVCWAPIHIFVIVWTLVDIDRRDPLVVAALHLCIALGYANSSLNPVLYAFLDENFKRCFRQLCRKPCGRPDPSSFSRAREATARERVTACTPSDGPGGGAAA
Chain of Nociceptin receptor (Mus musculus, UniProt P35377) (P35377 whole entry): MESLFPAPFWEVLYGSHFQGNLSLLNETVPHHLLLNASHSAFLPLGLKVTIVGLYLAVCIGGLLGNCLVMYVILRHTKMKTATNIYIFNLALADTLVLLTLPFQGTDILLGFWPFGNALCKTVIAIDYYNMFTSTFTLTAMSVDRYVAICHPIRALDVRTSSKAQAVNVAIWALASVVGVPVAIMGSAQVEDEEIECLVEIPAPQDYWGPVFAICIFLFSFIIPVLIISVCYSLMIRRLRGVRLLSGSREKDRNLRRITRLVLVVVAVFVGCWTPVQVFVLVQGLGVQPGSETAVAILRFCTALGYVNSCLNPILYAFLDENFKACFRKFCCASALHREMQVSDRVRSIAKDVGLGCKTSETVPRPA
Chain of Nociceptin receptor (Rattus norvegicus) (P35370 whole entry): as the sequence (P35377 whole entry) above, with F9Y, A335S counted along it
Chain of Nociceptin receptor (Cavia porcellus) (P47748 whole entry): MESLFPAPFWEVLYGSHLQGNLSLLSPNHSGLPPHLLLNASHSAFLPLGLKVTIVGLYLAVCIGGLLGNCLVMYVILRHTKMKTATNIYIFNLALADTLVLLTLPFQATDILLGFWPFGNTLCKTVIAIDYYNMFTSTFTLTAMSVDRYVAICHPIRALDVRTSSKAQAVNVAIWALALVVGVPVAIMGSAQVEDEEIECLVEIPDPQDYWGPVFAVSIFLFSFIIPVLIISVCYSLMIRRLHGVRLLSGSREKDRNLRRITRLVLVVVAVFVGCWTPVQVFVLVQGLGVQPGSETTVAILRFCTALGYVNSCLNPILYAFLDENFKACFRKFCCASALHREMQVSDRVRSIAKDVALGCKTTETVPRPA

Consider `N[C@@H](Cc1ccccc1)C(=O)NCCCN1CCC2(CC1)OCc1ccccc12`, for which the Ki in assay [1] was 58.9 nM.
Still for that read-out and setting: to `C(=C[C@H]1CCCN1Cc1ccccc1)CCCN1CCC2(CC1)NCc1ccccc12` belongs more than 10000 nM.
With `O=C(NCCCN1CCC(c2c(Cl)cccc2Cl)CC1)[C@H]1CCCN1Cc1ccccc1`, the result in assay [2] and in [3] was inactive. The Ki in [4] is 316 nM; in [5], more than 1000 nM; in assay [9], 191 nM; in [1], 0.724 nM. The results for the Kb in [6] and in assay [12] were 0.123 nM and 10 nM, respectively. Further, the pKb in [7] is 6.11; in assay [8] it was less than 6; in assay [10], 8.47; in assay [11] it was less than 6; in [13], 8.06; in assay [14], 8.84.
Turning to `O=C(CNCc1ccccc1)NCCCN1CCC2(CC1)OCc1ccccc12`, the Ki in assay [1] was 60.3 nM.
Take `CN(CCCN1CCC2(CC1)OCc1ccccc12)C(=O)[C@H]1CCCN1Cc1ccccc1`: the inhibitory constant (Ki) in assay [1] was 1150 nM.
`O=C(OCCCN1CCC2(CC1)OCc1ccccc12)[C@H]1CCCN1Cc1ccccc1`: the Ki in assay [1] is 107 nM.
Take `c1ccc(CN2CCC[C@@H]2CNCCCN2CCC3(CC2)OCc2ccccc23)cc1`: the Ki in [1] is 49 nM.
On to `O=C(NCCCN1CCC2(CC1)OCc1ccccc12)[C@H]1CCCN1Cc1ccccc1`, for which the result in assay [2] and in [3] was Active. The pKb in assay [10] was determined as 9.03. For the same compound, in [1], the inhibition constant Ki is 0.24 nM. In [12], the Kb is 5.75 nM.
As for `N[C@H](Cc1ccccc1)C(=O)NCCCN1CCC2(CC1)OCc1ccccc12`, the Ki in [1] is 58.9 nM.
Turning to `c1ccc(CN2CCC[C@@H]2COCCCN2CCC3(CC2)OCc2ccccc23)cc1`, the Ki in [1] is 158 nM.
As to `O=C(NCCCN1CCC(c2c(Cl)cccc2Cl)CC1)[C@@H]1CCCN1Cc1ccccc1`, the Ki in assay [1] is 83.2 nM.
As for `Cc1cccc2c1CC[C@H](CN1CCC(c3c(Cl)cccc3Cl)CC1)C[C@@H]2O`, the outcome in assay [15] and in [16] was Active.
